Screening results (PubChem BioAssay)
T cruzi inh – inhibitors of intracellular T. cruzi growth, primary screen, luminescence, NIH3T3 host cells. 300,000 compounds, 1.4% hits. inhibition, % (no concentration beside the values). T. cruzi beta-gal in NIH3T3, 90 h;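 active = mean inhibition across valid replicates above about 55%, limit read from the data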;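 note: signal also drops with host cell toxicity which is not excluded here; 0% = plate median of DMSO wells and 100% = zero luminescence signal; higher percent means less beta-gal luminescence so fewer parasites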
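compound dosing = single 50 nL compound addition per well in DMSO | material = NIH/3T3 host cells with β-galactosidase reporter T. cruzi | input = 5,000 host fibroblasts per well | timing = ≥90 h infection period, 3 h prior cell attachment | read-out basis = percent inhibition of parasite-derived β-gal signal | detection = GalScreen β-gal luminescence, detergent lysis, 60 min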
Hsp70 act – Hsp70 transcriptional activators, primary screen, cell-based, HeLa, Hsp70 promoter luciferase, luminescence, 10 µM; HeLa Hsp70 promoter luciferase reporter; scaled: vehicle 0, proteasome-inhibitor control 100%; activation, % at 10 µM; 200,000 compounds, 0.04% hits; AID 1203, 2008;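 active = activation above the mean across all tested compounds plus 3 SD, cutoff set per campaign, cut at about 5.5% in these data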;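 note: 100% = MG132 at 30 µM as the positive control and 0% = DMSO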
Lmaj promast – Leishmania major promastigote growth inhibition, primary screen. Leishmania major promastigotes, resazurin fluorescence viability. inhibition, % at 10 µM. 200,000 compounds, 9% hits. AID 1063, 2008; in the data active = inhibition above about 50%;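 note: promastigotes grown with compound for 44 hours at 28 °C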
HSF1 activator – HSF-1 activators, primary screen, NIH3T3-HGL cells, MG132 stress, luminescence, single point; NIH3T3-HGL HSF-1 luciferase reporter, 8 h; 100% = twice DMSO control signal; activation, % at 9 µM; 300,000 compounds, 1.7% hits; AID 504408, 2011;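 active = mean replicate activation of at least 50% with a set share of replicates each reaching 50%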;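 note: 0% = median of the neutral control wells and 100% = twice that signal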
HSF1 inh – HSF1 inhibitors in luciferase reporter cells, primary screen, cell-based, NIH3T3, luminescence. NIH3T3-HGL HSE-luciferase, MG132-induced, luminescence 8 h; stronger effect = lower value. activity change, negative = inhibition, % at 7.5 µM (by protocol). 300,000 compounds, 0.77% hits;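 active = more than half of replicate wells show activity change below -50%, luminescence cut by over half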;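 note: luciferase reports HSF-1 transcriptional activity via heat shock element; 0% = median of DMSO wells and -100% = zero luminescence signal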
* hit, by the source's call; ? = inconclusive; / = not tested or not shown. Only a selection was taken, and hits are over-represented in it overall.

SMILES	T cruzi inh	Hsp70 act	Lmaj promast	HSF1 activator	HSF1 inh
Nc1nc(NCCc2ccccc2)nc(NCc2ccccc2)c1[N+](=O)[O-]	17.1	/	/	-6.0	0.5
CCc1nn(CC(=O)NCCCN(CC)Cc2ccccc2)c(=O)c2cc3sccc3n12	16.4	-0.1	55.3*	-1.2	-1.3
C=CCNC(=O)c1ccc2c(=O)n(CCCN3CCCC3=O)c(=S)[nH]c2c1	-19.9	0.5	-4.0	-12.7	-2.5
CCOC(=O)c1ccc(NC(=O)N2CCN(c3ccccc3OC)CC2)cc1	-2.1	-0.2	31.1	1.0	-8.6
COc1ccc(-c2cc(=Nc3ccc(C(=O)O)cc3)c3cc(C)ccc3o2)cc1	15.6	-0.1	8.4	57.2*	20.2
CCC(=O)Oc1ccc(C(=O)Nc2c[nH]c(=O)[nH]c2=O)cc1	-13.3	-0.2	-4.6	-8.7	-2.4
Cc1cccc(C(=O)OCC(=O)c2ccc3c(c2)OCO3)c1O	5.3	/	/	66.3*	45.1
N#CC1=C(N)Oc2c(ccc3cccnc23)C1c1cccnc1 (stereo not given)	11.3	-0.1	-11.6	-12.5	-4.6
Cc1ccc(-c2nnc(Nc3ccc(CC(N)=O)cc3)c3ccccc23)cc1S(=O)(=O)NCCO	-15.2	/	/	-6.2	-2.9
CN(CCC#N)C(=O)COC(=O)c1ccc2c(c1)C(=O)N(C1CCCCC1)C2=O	-9.4	/	/	11.9	1.1
O=C(NCC(c1ccco1)N1CCOCC1)c1c(F)cccc1F (stereo not given)	-12.2	/	/	-1.6	2.3
CCOC(=O)c1c(NC(=O)C(Sc2ccccc2)c2ccccc2)sc(C(N)=O)c1C (stereo not given)	42.8	-0.2	0.0	28.0	13.0
CCN(CC)CCCNC(=O)c1ccc(N2CCCCC2)c(NS(=O)(=O)c2ccc(C)cc2)c1	22.0	-0.2	98.9*	14.7	-7.5
O=C(N/N=C/c1cc([N+](=O)[O-])ccc1O)c1cccc2ccccc12	55.4*	/	/	14.5	8.0
CC(C)=CCC/C(C)=C/CC(C)(C)CNCCN1CCNCC1	?	-0.5	100.4*	-0.1	5.3
CC(C)C(=O)c1cc2c(cc1NC(=O)c1ccccc1)OCCO2	22.5	-0.3	57.1*	12.4	2.0
COc1ccc(CCN(C)CCC(=O)Nc2ccc(C)cc2)cc1OC	58.6*	-0.3	2.3	15.5	-4.0
CNc1ccc(/C=C2\COc3ccccc3C2=O)cc1[N+](=O)[O-]	11.2	-0.6	8.8	39.3	30.2
O=C(O)CSCC(=O)N1CCN(Cc2ccc3c(c2)OCO3)CC1	-9.8	/	/	-1.1	-2.8
CCOC(=O)C1(Cc2cccc(F)c2)CCN(CC2CC2)CC1	6.2	-0.2	5.2	1.9	-6.7
COc1ccccc1NC(=O)C1=C(C)Nc2nc(-c3cccs3)nn2C1c1cccnc1 (stereo not given)	32.6	-0.1	96.9*	7.4	-2.5
COc1ccc(N2C(=O)NC(NC(=O)c3cccnc3)(C(F)(F)F)C2=O)cc1 (stereo not given)	4.5	-0.1	-5.6	-3.6	-0.7
CC(C)(C)NC(=O)C(c1cccs1)N(Cc1cccs1)C(=O)c1ccc(CN2CCOCC2)o1 (stereo not given)	14.3	-0.1	3.0	18.0	-0.7
CSc1ccc(/C=C(/NC(=O)c2ccc(C)cc2)C(=O)Nc2cccc(C)c2)cc1	-10.2	-0.5	63.2*	-7.9	-2.2
C=C1SC(Nc2c(C)cccc2C)=NC12CCCCC2	64.3*	/	/	-0.3	7.3
SMILES	T cruzi inh	Hsp70 act	Lmaj promast	HSF1 activator	HSF1 inh
CN1C(=O)/C(=C/c2cccc([N+](=O)[O-])c2)C(=O)N1c1ccccc1	-5.3	/	/	5.0	4.8
CN(C)c1ccc(Nc2ncnc3ccc(Br)cc23)cc1	-1.3	/	/	-54.2	-53.3*
CCOc1cc(CNC)ccc1OCC(=O)NC(C)(C)C	10.8	0.1	4.4	-17.3	-8.2
CCCCOc1ccc(C(=O)Nc2ccc(N3CCN(C)CC3)cc2)cc1	29.3	-0.2	62.5*	-4.0	-4.2
O=C1c2cnc3nc(SCc4cccc(Cl)c4)nn3c2CC2c3ccccc3CCN12 (stereo not given)	22.2	-0.2	56.3*	-4.3	-1.1
O=C1c2ccccc2C(=O)c2c1oc(C(F)(F)F)c2C(=O)c1ccccc1	58.9*	-0.5	98.9*	-80.3	-78.3*
Cn1ncc([N+](=O)[O-])c1C(=O)Nc1ccccc1Cl	-18.2	/	/	-76.8	-72.9*
Cc1cc(C)c2c(=O)n(CC(=O)Nc3ccc(Cl)cc3)sc2n1	60.3*	/	/	-0.7	1.6
CCOc1ccc(CN(C)CC(=O)Nc2cc(OC)c([N+](=O)[O-])cc2C)cc1	58.8*	-0.1	6.1	7.2	-0.9
Cc1cc(C)c2nc(N(CCCN(C)C)C(=O)c3ccc(S(=O)(=O)N4CCCCCC4)cc3)sc2c1	54.1	/	/	-2.9	-1.2
C=CCC1(CC=C)CCCN1C(=O)CC1C(=O)NCCN1Cc1cccc(OC)c1OC (stereo not given)	-1.3	0.1	-3.7	24.7	-5.7
COc1cc(N/N=C/c2ccc(N(C)C)cc2)ncn1	-8.8	-0.3	-0.9	21.0	-10.4
COc1ccc(-c2cc(C(=O)Nc3cc(OC)cc(C(=O)Nc4cccc(C(F)(F)F)c4)c3)[nH]n2)cc1	48.9	/	/	39.0	26.1
COc1ccc(-c2csc(-c3cccs3)n2)c(OC)c1	-18.1	-0.1	6.0	61.0*	24.1
O=C(NCCSCc1ccco1)Nc1cccc(Cl)c1	1.2	0.1	3.1	60.3*	20.8
Cc1c(C(=O)N2CCN(Cc3ccccc3)CC2)oc2c1C(=O)CC(C)(C)C2	-1.4	/	/	1.0	0.5
CC1=Nc2ccccc2N=C(NC(=O)c2ccccc2)C1c1ccccc1 (stereo not given)	5.3	0.6	54.4*	0.1	-4.6
Cc1cc(C)cc(N(CCC#N)C(=O)COC(=O)C2CCN(c3ccc(C(F)(F)F)cn3)CC2)c1	-1.4	/	/	-9.7	-5.7
COc1ccc(Cn2nnnc2C(c2ccc(F)cc2)N2CCN(C3CCCC3)CC2)cc1 (stereo not given)	16.1	0.0	17.1	-6.9	-6.6
CCOc1ccc(CN2CCN(Cc3nc(C(C)C)cs3)CC2CCO)cc1 (stereo not given)	58.2*	-0.2	81.1*	8.3	-5.2
NC(=O)c1ccccc1NC(=O)COc1ccc(Cl)cc1	1.9	/	/	21.1	18.9
COn1c(-c2ccc(Cl)cc2)nc2ccc(Cl)cc21	-18.3	-0.4	2.4	110.8*	84.0
CC1=Nc2cc(C(=O)O)ccc2Sc2c(C)ccc(C)c21	-10.8	-0.2	-7.3	101.0*	110.1
CC(=O)N1c2ccccc2N(Cc2ccc(C)cc2C)C(=O)C1(C)C	-29.9	/	93.7*	-8.9	-11.3
CC1CCN(c2ccc(/C=C(\C#N)c3nn(-c4ccccc4)c(N)c3C#N)cc2[N+](=O)[O-])CC1	43.9	0.0	95.2*	3.9	0.5
CN(CC(=O)Nc1ccc(F)cc1)C(=O)CSc1ncccn1	-15.8	/	/	-6.6	-8.1
COc1ccc(OCc2nnnn2-c2ccccc2)cc1	-6.9	-0.4	-0.8	54.6*	13.9
Fc1ccc(Sc2nc(-c3ccccc3)nnc2C(F)(F)F)cc1	32.2	0.0	47.9	66.5*	42.9
COc1ccc(NC(=O)Nc2ccon2)c(OC)c1	7.4	0.0	-4.4	21.5	-1.9
COc1ccccc1Nc1nc(NCC2CCCO2)c2ccccc2n1 (stereo not given)	64.3*	-0.4	100.0*	1.7	6.3
